S1P1 ag-PAM: S1P1 agonists and agonism potentiators, primary screen, cell-based, primary and confirmation screens, CRE-bla reporter | activation, % at 9.5 µM | S1P1 CRE-bla cells, forskolin, beta-lactamase FRET, potentiator mode; S1P1 agonist co-added at EC20, 2 nM; 100% = saturating reference agonist, 0% = basal | 56,000 compounds, 0.57% hits | Sphingosine 1-phosphate receptor 1 (Homo sapiens), P21453;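 active means activation above a cutoff set at the mean activation of all tested compounds plus 3 SD, cut at about 54% in these data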;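 further: forskolin at 4 µM as EC80 and the EC20 agonist is SEW2871; 100% = SEW2871 at its EC100 plus forskolin at EC80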
5HT1E antag: 5-HT1E receptor antagonists, primary screen, cell-based, HTS; CHO 5-HT1E Ga15 NFAT-bla reporter, FRET, antagonist; inhibition, % at 6 µM; 65,000 compounds, 0.99% hits; AID 571, 2007;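 active means inhibition above a set limit, the mean inhibition across every tested compound plus 3 SD, cut at about 29% in these data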;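 further: signal is the 460 over 535 nm emission ratio of beta-lactamase substrate; 0% = agonist plus DMSO wells and 100% = wells without agonist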
Target sequence (P28566 whole entry, looked up): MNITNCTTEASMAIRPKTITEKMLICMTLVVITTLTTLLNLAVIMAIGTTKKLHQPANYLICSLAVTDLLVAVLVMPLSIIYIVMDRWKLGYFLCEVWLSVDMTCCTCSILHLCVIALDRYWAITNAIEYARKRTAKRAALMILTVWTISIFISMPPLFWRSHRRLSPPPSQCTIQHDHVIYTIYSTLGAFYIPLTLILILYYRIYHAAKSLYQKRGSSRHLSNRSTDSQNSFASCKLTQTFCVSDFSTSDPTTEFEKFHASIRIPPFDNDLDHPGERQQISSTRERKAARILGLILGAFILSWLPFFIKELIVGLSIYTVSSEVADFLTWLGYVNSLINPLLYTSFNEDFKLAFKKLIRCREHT
5HT1a ag: human 5-HT1a receptor agonists, primary screen, cell-based, CHO, Ga15 NFAT-bla reporter | 5-hydroxytryptamine receptor 1A (Homo sapiens), P08908 | CHO 5-HT1a Ga15 NFAT-bla reporter, FRET ratio; 0% basal, 100% maximal reference agonist | activation, % at 10 µM | 65,000 compounds, 0.56% hits | AID 567, 2006;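 active means activation above the screen-wide mean activation plus 3 SD, cut at about 19% in these data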;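 further: 0% = DMSO wells and 100% = 5-CT at EC100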
S1P3 agonist: human S1P3 receptor agonists, primary screen, cell-based, primary and confirmation, NFAT-BLA reporter; S1P3 NFAT-BLA reporter cells, agonism, FRET ratio; relative to 1 µM S1P, basal subtracted; 60,000 compounds, 0.1% hits; activation, % at 4.5 µM; Sphingosine 1-phosphate receptor 3 (Homo sapiens), Q99500;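 active means activation above the screen-wide mean plus 3 SD, cut at about 4.5% in these data, passing the limit was not always enough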
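Assay system: stable CHO line with human S1P3, Gα16, NFAT-BLA reporter; Detection: FRET β-lactamase substrate fluorescence, excitation 405 nm, 460/535 nm emission ratio, background-subtracted; Read-out: percent activation versus median 1 µM S1P response, basal-subtracted, per plate; Incubation: cells plated overnight, compound 4 h 37 °C, substrate 2 h RT.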
HTR1E agonist: 5-HT1E receptor agonists, primary screen, cell-based, HTS. 65,000 compounds, 0.69% hits. activation, % at 6 µM. CHO 5-HT1E Ga15 NFAT-bla reporter, FRET; 0% DMSO wells, 100% control agonist wells. 5-hydroxytryptamine receptor 1E (Homo sapiens), P28566;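 active means activation above a set limit, the screen-wide mean activation plus 3 SD, cut at about 8.5% in these data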;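 further: 100% = positive control agonist at 1 µM giving full maximal response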
5-HT1A blocker: human 5-HT1a receptor antagonists, primary screen, cell-based, CHO, Ga15 NFAT-bla reporter; 5-hydroxytryptamine receptor 1A (Homo sapiens), P08908; CHO 5-HT1a Ga15 NFAT-bla reporter, antagonist mode; inhibition, % at 10 µM; 62,000 compounds, 0.68% hits; AID 612, 2007;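 active means inhibition above the mean of all tested compounds plus 3 SD, cut at about 43% in these data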;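 further: receptor stimulated by 5-CT agonist at 100 nM near EC80; beta-lactamase reporter measured by ratiometric fluorescence of a cleavable substrate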
An asterisk follows results filed as active; · = no result shown. A selection: hits, their analogues and other compounds. The true share with any hit is near 2.9%.

SMILES	S1P1 ag-PAM	5HT1E antag	5HT1a ag	S1P3 agonist	HTR1E agonist	5-HT1A blocker
Cc1cccc(-n2ncc(C#N)c2N)c1	-7.9	-5.7	-0.3	-0.3	-0.2	-12.2
O=C(CN1C(=O)CSc2ccccc21)Nc1ccccc1C(=O)N1CCOCC1	·	-3.7	-0.3	-0.7	0.4	6.6
COc1ccc(CC(C)N2CCN(Cc3ccccc3)CC2)c(OC)c1 (stereo unspecified)	-0.7	4.8	-0.7	-1.6	-0.8	92.0*
O=C(CCNC(=O)Cn1ccc2ccccc2c1=O)NCCN1CCc2ccccc2C1	-6.4	-4.7	-0.2	-0.1	1.2	2.0
CCCn1c(CN2CCN(c3cccc(Cl)c3)CC2)nc2c1c(=O)n(C)c(=O)n2C	134.8*	-2.6	-0.7	-0.9	0.0	7.9
Cc1ccc(S(=O)(=O)N2CC3(C)CN(S(=O)(=O)c4ccc(C)cc4)CC(C)(C2)C3O)cc1 (stereo unspecified)	-7.4	0.1	3.2	1.2	9.9*	-14.1
CCOC(=O)C1=C(N)n2c(s/c(=C\c3cccnc3)c2=O)=C(C#N)C1c1cccnc1 (stereo unspecified)	-1.4	-7.5	-0.3	-1.6	18.7*	-8.8
CCOC(=O)C1(C(F)(F)F)N=C(c2cccnc2)OC(N2CCOCC2)=N1 (stereo unspecified)	-12.7	8.5	-0.5	0.5	-0.6	-9.4
COc1cccc(-n2nnnc2SCC(=O)c2cc(OC)ccc2OC)c1	2.3	8.2	-4.0	-1.8	-0.3	12.8
CC(OC(=O)c1cccs1)C(=O)NCc1ccco1 (stereo unspecified)	-10.5	-6.0	5.0	0.6	15.7*	-9.6
Cc1cc(C)n(-c2nc(NCCCO)c3c4c(sc3n2)CCCC4)n1	-83.7	10.6	9.9	41.1*	0.7	-17.9
O=C(O)CCC(=O)N1CCN(c2cccc(Cl)c2)CC1	10.3	4.4	0.0	0.2	21.4*	13.3
COc1cc2c(C(=O)N3CCN(Cc4ccc5c(c4)OCO5)CC3)cn(C)c(=O)c2cc1OC	·	10.5	-0.2	·	-1.2	1.3
COc1ccccc1-c1cc(C(F)(F)F)nc(S(=O)(=O)CCCC(=O)N2CCOCC2)n1	-64.0	58.8*	7.9	0.1	4.7	26.5
COc1cccc(-n2c(SCC(=O)NC(C)(C)C)nnc2-c2ccoc2C)c1	3.1	3.4	-0.7	-0.8	0.3	0.8
Cc1nnc(NCc2ccncc2)c2ccccc12	-8.1	-5.0	88.3*	-0.7	0.9	5.3
Cc1cc(C)n(-c2nc(NCC(C)O)c3c4c(sc3n2)CCCC4)n1 (stereo unspecified)	-84.6	-5.7	1.9	29.4*	1.2	-3.4
COc1cc(C2C3CN(C)CC=C3C(C#N)=C(N)C2(C#N)C#N)ccc1OC(C)C (stereo unspecified)	·	-4.4	0.9	·	1.7	3.2
COc1ccc(N=c2oc3cc(O)ccc3cc2C(=O)NCC2CCCO2)c(OC)c1 (stereo unspecified)	-71.4	-12.8	70.4*	2.1	18.8*	-118.9
O=C(CSc1nnc(-c2ccco2)o1)NC1CC2CCC1C2 (stereo unspecified)	·	2.9	0.6	-0.8	-1.2	13.0
CCN1CCCC1CNC(=O)c1nn(-c2ccc(C)cc2)c(=O)c2c1c1ccccc1n2C (stereo unspecified)	-8.0	-6.7	-0.2	-0.5	37.1*	-10.9
Cc1nnc(NCc2ccco2)c2ccccc12	0.0	-7.0	-0.9	-0.8	-0.6	-14.8
CCOc1ccccc1-c1nnc(SCC(=O)NC2CC3CCC2C3)n1CC (stereo unspecified)	-12.4	-1.1	-4.8	-1.0	10.9*	1.6
COc1ccc(N2CCN(S(=O)(=O)c3cccs3)CC2)cc1	·	1.7	26.2*	-0.3	0.2	-3.1
Nc1nc(SCC(=O)NCCCO)nc2sc3c(c12)CCC3	·	-4.0	0.4	-0.7	0.1	9.2
SMILES	S1P1 ag-PAM	5HT1E antag	5HT1a ag	S1P3 agonist	HTR1E agonist	5-HT1A blocker
Cn1cccc1Cc1nnc(SCC(=O)N2CCOCC2)n1CCc1ccccc1	-3.9	-7.0	472.8*	-0.3	0.8	8.6
CCOC(=O)CN(C(=O)CSc1nnc(-c2ccc(OC)c(OC)c2)o1)c1ccc(F)cc1	-11.9	17.9	22.2*	-0.9	0.3	-2.1
COc1ccccc1N1CCN(C/C(C)=C/c2ccccc2)CC1	-10.6	-4.0	-3.1	-0.8	7.0	83.6*
Cc1occc1-c1nnc(SCC(=O)NC(C)(C)C)n1C(C)c1ccccc1 (stereo unspecified)	7.0	-0.3	1.1	0.2	43.2*	10.1
COc1cc(S(=O)(=O)N2CCN(c3ccccc3F)CC2)ccc1Cl	-4.3	-1.2	20.9*	-0.6	-0.3	-4.6
COCCn1c(C)cc(C(=O)CSc2nnc3scc(-c4ccc(Cl)cc4)n23)c1C	·	5.1	-0.8	-0.7	0.4	5.2
COc1ccc(OC)c(CN2CCN(c3ccccc3OC)CC2)c1	-2.9	7.3	-2.1	-1.4	5.3	52.7*
Cc1ccc(C(=O)CC2(O)C(=O)N(Cc3ccccc3Cl)c3ccccc32)o1 (stereo unspecified)	10.1	7.6	0.3	-0.8	15.7*	-2.5
COc1ccc(Cl)cc1NC(=O)COc1cccc(-n2cnnn2)c1	-12.6	-2.8	1.0	0.9	34.8*	-7.5
COc1ccc(Cn2nnnc2C(c2ccc(N(C)C)cc2)N2CCC(C)CC2)cc1 (stereo unspecified)	-1.5	9.9	2.6	-0.9	1.4	43.5*
CCOC(=O)N1CCN(C(=O)CSc2nnc(Cc3cccn3C)n2CCc2ccccc2)CC1	-15.0	-10.8	0.2	-0.6	-0.1	-5.7
COc1ccc(CC(NC(C)=O)C(=O)NC2CCN(c3nc(C)cc(C)c3C#N)CC2)c(OC)c1 (stereo unspecified)	0.0	-5.6	-1.2	0.1	0.5	7.0
OC(CNCc1ccco1)COc1ccccc1 (stereo unspecified)	-18.9	-9.5	-3.0	-0.8	-0.6	10.0
O=C(CN1CCOc2ccccc21)NC1CCCCCCC1	-10.7	4.4	-2.1	-0.6	0.8	13.9
Cn1c(=O)[nH]c(=O)c2c1nc(CN1CCN(Cc3ccccc3)CC1)n2CC(N)=O	-5.6	-1.8	-3.4	-0.5	0.5	-12.9
CCN(C(=O)c1cc2cc3ccc(C)cc3nc2o1)c1ccc(OC)cc1	-27.1	-5.9	-2.0	1.1	-1.1	46.4*
CCOc1ccc(NC(=O)CCN2CCN(c3ccccc3OC)CC2)cc1	-1.9	1.6	0.7	-0.8	1.4	99.6*
O=C(CN1CCN(c2cccc(Cl)c2)CC1)N1CCCC1	-13.9	-2.4	-3.0	-0.6	1.5	-9.0
Cc1cc(SCC#N)n2nc(C)c(-c3ccccc3)c2n1	-38.0	57.1*	0.3	-0.4	-0.4	2.1
COC(=O)c1ccc(CSc2nnc(SCc3ccc(C(=O)OC)o3)s2)o1	12.3	3.3	-1.3	-0.2	-1.1	11.8

High-throughput results: PubChem, The Scripps Research Institute Molecular Screening Center
